# In ChEMBL document CHEMBL4130483, “Leishmanicidal and cytotoxic activity of hederagenin-bistriazolyl derivatives” (Eur J Med Chem, 2017):
# Legend:
# Leishmania infantum [1] = experiment: Antiparasitic activity against Leishmania infantum; assay type: functional, organism-based
# FaDu = experiment: Cytotoxicity against human FADU cells assessed as reduction in cell viability incubated fro 96 hrs by SRB assay; assay type: functional, cell-based
# SW-1736 = experiment: Cytotoxicity against human SW1736 cells assessed as reduction in cell viability incubated fro 96 hrs by SRB assay; assay type: functional, cell-based; conditions: SW-1736, 96 h
# Summary of the method: (§1)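 Sulforhodamine B photometric assay after 96 h treatment. Monolayers were grown in RPMI 1640 with L-glutamine, 10% heat-inactivated FBS and penicillin/streptomycin at 37 °C in humidified 5% CO2. Cut-off was 30 μM, or 60 μM for the parent. EC50 was averaged from at least three independent experiments, each in four replicates. Betulinic acid was the positive standard.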
# A-375 = experiment: Cytotoxicity against human A375 cells assessed as reduction in cell viability incubated fro 96 hrs by SRB assay; assay type: functional, cell-based; conditions: A-375, 96 h; summary of the method: as §1
# [2] = Cytotoxicity in human HepG2 cells assessed as reduction in cell viability incubated for 48 hrs by MTT assay; assay type: cell-based
# Summary of the method: (§2)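 MTT colorimetric assay with microscopic monitoring. CC50 is the concentration cytotoxic to 50% of BGM or HepG2 cells. Potassium antimonyl tartrate trihydrate was the positive control.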
# [3] = Cytotoxicity in dog DH82 cells assessed as reduction in cell viability incubated for 48 hrs by MTT assay; assay type: cell-based, Canis lupus familiaris
# Summary of the method: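 DH82 canine macrophage viability was monitored microscopically and by MTT colorimetric assay. CC50 is the concentration cytotoxic to 50% of DH82 cells. Potassium antimonyl tartrate trihydrate was the positive control.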
# [4] = Selectivity index, ratio of CC50 for dog DH82 cells to IC50 for antileishmanial activity against Leishmania infantum MHOM/BR/70/BH46 intracellular amastigotes infected in canine DH82 cells; assay type: toxicity, cell-based; conditions: read-out: Ratio CC50/IC50
# Summary of the method: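 SI = CC50 in DH82 macrophages (MTT) divided by IC50 against intracellular L. infantum BH46 amastigotes.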
# HT-29 = experiment: Cytotoxicity against human HT-29 cells assessed as reduction in cell viability incubated fro 96 hrs by SRB assay; assay type: functional, cell-based; conditions: HT-29, 96 h; summary of the method: as §1
# A2780 = experiment: Cytotoxicity against human A2780 cells assessed as reduction in cell viability incubated fro 96 hrs by SRB assay; assay type: functional, cell-based; conditions: A2780, 96 h; summary of the method: as §1
# [5] = Selectivity index, ratio of CC50 for African green monkey BGM cells to IC50 for antileishmanial activity against Leishmania infantum MHOM/BR/70/BH46 intracellular amastigotes infected in canine DH82 cells; assay type: toxicity, cell-based; conditions: read-out: Ratio CC50/IC50
# Summary of the method: (§3)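 SI = CC50 in BGM or HepG2 cells (MTT) divided by the intracellular amastigote IC50.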
# [6] = Cytotoxicity in African green monkey BGM cells assessed as reduction in cell viability incubated for 48 hrs by MTT assay; assay type: cell-based; conditions: chlorocebus aethiops; summary of the method: as §2
# [7] = Selectivity index, ratio of CC50 for human HepG2 cells to IC50 for antileishmanial activity against Leishmania infantum MHOM/BR/70/BH46 intracellular amastigotes infected in canine DH82 cells; assay type: toxicity, cell-based; conditions: read-out: Ratio CC50/IC50; summary of the method: as §3
# Leishmania infantum [8] = experiment: Antileishmanial activity against Leishmania infantum MHOM/BR/70/BH46 intracellular amastigotes infected in canine DH82 cells assessed as as inhibition of cell growth at 1000 uM incubated for 48 hrs by ELISA method; assay type: functional; conditions: MHOM/BR/70/BH46, DH82, 48 h, read-out: GI
# Leishmania infantum [9] = experiment: Antileishmanial activity against Leishmania infantum MHOM/BR/70/BH46 intracellular amastigotes infected in canine DH82 cells assessed as as inhibition of cell growth incubated for 48 hrs by ELISA method; assay type: functional, organism-based; conditions: MHOM/BR/70/BH46, DH82, 48 h
# Summary of the method: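 L. infantum BH46 intracellular amastigotes. Phase II testing at 0.1, 1.0, 10 and 100 μM. IC50 is the concentration inhibiting in vitro growth by 50%, taken from dose-response curves (log concentration vs inhibition) run in four replicates. Potassium antimonyl tartrate trihydrate served as positive control.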
IC50 (Leishmania infantum [1]) [µM],SMILES,EC50 (FaDu) [µM],EC50 (SW-1736) [µM],EC50 (A-375) [µM],CC50 at 48 h [2] [µM],CC50 at 48 h [3] [µM],selectivity ratio [4],EC50 (HT-29) [µM],EC50 (A2780) [µM],selectivity ratio [5],CC50 at 48 h [6] [µM],selectivity ratio [7],inhibition of growth at 1000 µM (Leishmania infantum [8]) [%],IC50 (Leishmania infantum [9]) [µM]
32 to 34,CC1(C)CC[C@]2(C(=O)OCc3cn(Cc4ccccc4[N+](=O)[O-])nn3)CC[C@]3(C)C(=CC[C@@H]4[C@@]5(C)CC[C@H](O)[C@@](C)(CO)[C@@H]5CC[C@]43C)[C@@H]2C1,,,,,,,,,,,,,
,C=C(C)[C@@H]1CC[C@]2(C(=O)O)CC[C@]3(C)[C@H](CC[C@@H]4[C@@]5(C)CC[C@H](O)C(C)(C)[C@@H]5CC[C@]43C)[C@@H]12 [BETULINIC ACID],13.4,16.4,12,,,,,,,,,,
,CC1(C)CC[C@]2(C(=O)OCc3cn(Cc4ccccc4)nn3)CC[C@]3(C)C(=CC[C@@H]4[C@@]5(C)CC[C@H](O)[C@@](C)(COCc6cn(Cc7ccccc7)nn6)[C@@H]5CC[C@]43C)[C@@H]2C1,> 30,> 30,> 30,,,,> 30,> 30,,,,17.7,
2 to 6,CC1(C)CC[C@]2(C(=O)NCc3cn(Cc4ccccc4[N+](=O)[O-])nn3)CC[C@]3(C)C(=CC[C@@H]4[C@@]5(C)CC[C@H](O)[C@@](C)(CO)[C@@H]5CC[C@]43C)[C@@H]2C1,,,,,,,,,,,,,
,CC1(C)CC[C@]2(C(=O)OCc3cn(Cc4ccccc4Br)nn3)CC[C@]3(C)C(=CC[C@@H]4[C@@]5(C)CC[C@H](O)[C@@](C)(COCc6cn(Cc7ccccc7Br)nn6)[C@@H]5CC[C@]43C)[C@@H]2C1,> 30,> 30,> 30,,,,> 30,> 30,,,,53.4,
,CC1(C)CC[C@]2(C(=O)OCc3cn(Cc4cccc([N+](=O)[O-])c4)nn3)CC[C@]3(C)C(=CC[C@@H]4[C@@]5(C)CC[C@H](O)[C@@](C)(COCc6cn(Cc7cccc([N+](=O)[O-])c7)nn6)[C@@H]5CC[C@]43C)[C@@H]2C1,> 30,> 30,> 30,,,,> 30,> 30,,,,21.4,
,Cc1ccc(Cn2cc(COC[C@@]3(C)[C@@H]4CC[C@]5(C)[C@H](CC=C6[C@@H]7CC(C)(C)CC[C@]7(C(=O)OCc7cn(Cc8ccc(C)cc8)nn7)CC[C@]65C)[C@@]4(C)CC[C@@H]3O)nn2)cc1,> 30,> 30,26.1,,,,21.7,29.1,,,,0,
,CC1(C)CC[C@]2(C(=O)OCc3cn(Cc4ccc([N+](=O)[O-])cc4)nn3)CC[C@]3(C)C(=CC[C@@H]4[C@@]5(C)CC[C@H](O)[C@@](C)(COCc6cn(Cc7ccc([N+](=O)[O-])cc7)nn6)[C@@H]5CC[C@]43C)[C@@H]2C1,> 30,> 30,> 30,> 1000,> 1000,> 38,> 30,> 30,> 38,> 1000,> 38,58.6,25.9
,Cc1cccc(Cn2cc(COC[C@@]3(C)[C@@H]4CC[C@]5(C)[C@H](CC=C6[C@@H]7CC(C)(C)CC[C@]7(C(=O)OCc7cn(Cc8cccc(C)c8)nn7)CC[C@]65C)[C@@]4(C)CC[C@@H]3O)nn2)c1,> 30,> 30,> 30,,,,> 30,> 30,,,,31.3,

SMILES,IC50 (Leishmania infantum [1]) [µM],EC50 (FaDu) [µM],EC50 (SW-1736) [µM],EC50 (A-375) [µM],CC50 at 48 h [2] [µM],CC50 at 48 h [3] [µM],selectivity ratio [4],EC50 (HT-29) [µM],EC50 (A2780) [µM],selectivity ratio [5],CC50 at 48 h [6] [µM],selectivity ratio [7],inhibition of growth at 1000 µM (Leishmania infantum [8]) [%],IC50 (Leishmania infantum [9]) [µM]
CC1(C)CC[C@]2(C(=O)O)CC[C@]3(C)C(=CC[C@@H]4[C@@]5(C)CC[C@H](O)[C@@](C)(CO)[C@@H]5CC[C@]43C)[C@@H]2C1 [HEDERAGENIN],61.6,> 60,> 60,> 60,> 1000,> 1000,> 10,> 60,> 60,0.9,57,> 16.2,55.5,
